Reference: ChEMBL document CHEMBL2413013, “Triplex-forming ability of oligonucleotides containing 1-aryl-1,2,3-triazole nucleobases linked via a two atom-length spacer” (Bioorg Med Chem, 2013)

Experiments:
[1] = Binding affinity to hairpin double stranded DNA CG base pair in sodium cacodylate buffer at pH 6.8 assessed as triplex-forming ability measuring melting temperature after by UV melting experiment
How it was run: (§1)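 TFO and hairpin dsDNA target, each strand at 1.89 μM final, in 10 mM sodium cacodylate (pH 6.8) with 100 mM KCl and 50 mM MgCl₂. Annealed in boiling water, then cooled slowly to 5 °C. Melting was followed at 260 nm from 5 to 90 °C at 0.5 °C/min. Tm was taken by the two-point average method, mean of three independent runs.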

[2] = Binding affinity to hairpin double stranded DNA GC base pair in sodium cacodylate buffer at pH 6.8 assessed as triplex-forming ability measuring melting temperature after by UV melting experiment; how it was run: as §1
[3] = Binding affinity to hairpin double stranded DNA TA base pair in sodium cacodylate buffer at pH 6.8 assessed as triplex-forming ability measuring melting temperature after by UV melting experiment; how it was run: as §1
[4] = Binding affinity to hairpin double stranded DNA AT base pair in sodium cacodylate buffer at pH 6.8 assessed as triplex-forming ability measuring melting temperature after by UV melting experiment; how it was run: as §1

**Q.** Which results are given for `CC1=CN([C@H]2C[C@H](O[PH](OCCC#N)(OC(C)[C@H]3O[C@@H](n4ccc(N)nc4=O)C[C@@H]3O[PH](OCCC#N)(OC[C@H]3O[C@@H](n4cc(C)c(=O)[nH]c4=O)C[C@@H]3O[PH](OCCC#N)(OC(C)[C@H]3O[C@@H](n4ccc(N)nc4=O)C[C@@H]3O[PH](OCCC#N)(OC[C@H]3O[C@@H](n4cc(C)c(=O)[nH]c4=O)C[C@@H]3O)N(C(C)C)C(C)C)N(C(C)C)C(C)C)N(C(C)C)C(C)C)N(C(C)C)C(C)C)[C@@H](CO[PH](OCCC#N)(O[C@H]3C[C@H](n4ccc(N)nc4=O)O[C@@H]3C(C)O[PH](OCCC#N)(O[C@H]3C[C@H](n4cc(C)c(=O)[nH]c4=O)O[C@@H]3COP(=O)(O)O[C@H]3C[C@H](OCc4cn(-c5ccccc5)nn4)O[C@@H]3CO[PH](OCCC#N)(O[C@H]3C[C@H](n4cc(C)c(=O)[nH]c4=O)O[C@@H]3CO[PH](OCCC#N)(O[C@H]3C[C@H](n4ccc(N)nc4=O)O[C@@H]3C(C)O[PH](OCCC#N)(O[C@H]3C[C@H](n4cc(C)c(=O)[nH]c4=O)O[C@@H]3CO[PH](OCCC#N)(O[C@H]3C[C@H](n4cc(C)c(=O)[nH]c4=O)O[C@@H]3CO[PH](OCCC#N)(O[C@H]3C[C@H](n4cc(C)c(=O)[nH]c4=O)O[C@@H]3CO[PH](OCCC#N)(O[C@H]3C[C@H](n4cc(C)c(=O)[nH]c4=O)O[C@@H]3CO[PH](OCCC#N)(O[C@H]3C[C@H](n4cc(C)c(=O)[nH]c4=O)O[C@@H]3CO)N(C(C)C)C(C)C)N(C(C)C)C(C)C)N(C(C)C)C(C)C)N(C(C)C)C(C)C)N(C(C)C)C(C)C)N(C(C)C)C(C)C)N(C(C)C)C(C)C)N(C(C)C)C(C)C)N(C(C)C)C(C)C)O2)[C@@H](O)NC1=O` (stereo not given in full)?
**A.** Tm [1]: 22 °C; Tm [2]: 22 °C; Tm [3]: 20 °C; Tm [4]: 20 °C

**Q.** Which results are given for `Cc1cn([C@H]2C[C@H](O[PH](OCCC#N)(OC[C@H]3O[C@@H](n4cc(C)c(=O)[nH]c4=O)C[C@@H]3O[PH](OCCC#N)(OC[C@H]3O[C@@H](n4cc(C)c(=O)[nH]c4=O)C[C@@H]3O[PH](OCCC#N)(OC[C@H]3O[C@@H](n4cc(C)c(=O)[nH]c4=O)C[C@@H]3O[PH](OCCC#N)(OC[C@H]3O[C@@H](n4cc(C)c(=O)[nH]c4=O)C[C@@H]3O[PH](OCCC#N)(OC(C)[C@H]3O[C@@H](n4ccc(N)nc4=O)C[C@@H]3O[PH](OCCC#N)(OC[C@H]3O[C@@H](n4cc(C)c(=O)[nH]c4=O)C[C@@H]3O[PH](OCCC#N)(OC[C@H]3O[C@@H](OCc4cn(-c5cccc(CO)c5)nn4)C[C@@H]3OP(=O)(O)OC[C@H]3O[C@@H](n4cc(C)c(=O)[nH]c4=O)C[C@@H]3O[PH](OCCC#N)(OC(C)[C@H]3O[C@@H](n4ccc(N)nc4=O)C[C@@H]3O[PH](OCCC#N)(OC[C@H]3O[C@@H](n4cc(C)c(=O)[nH]c4=O)C[C@@H]3O[PH](OCCC#N)(OC(C)[C@H]3O[C@@H](n4ccc(N)nc4=O)C[C@@H]3O[PH](OCCC#N)(OC[C@H]3O[C@@H](n4cc(C)c(=O)[nH]c4=O)C[C@@H]3O[PH](OCCC#N)(OC(C)[C@H]3O[C@@H](n4ccc(N)nc4=O)C[C@@H]3O[PH](OCCC#N)(OC[C@H]3O[C@@H](n4cc(C)c(=O)[nH]c4=O)C[C@@H]3O)N(C(C)C)C(C)C)N(C(C)C)C(C)C)N(C(C)C)C(C)C)N(C(C)C)C(C)C)N(C(C)C)C(C)C)N(C(C)C)C(C)C)N(C(C)C)C(C)C)N(C(C)C)C(C)C)N(C(C)C)C(C)C)N(C(C)C)C(C)C)N(C(C)C)C(C)C)N(C(C)C)C(C)C)N(C(C)C)C(C)C)[C@@H](CO)O2)c(=O)[nH]c1=O` (stereo not given in full)?
**A.** Tm [1]: 25 °C; Tm [2]: 23 °C; Tm [3]: 22 °C; Tm [4]: 23 °C

**Q.** What does the source list for `Cc1cn([C@H]2C[C@H](O[PH](OCCC#N)(OC[C@H]3O[C@@H](n4cc(C)c(=O)[nH]c4=O)C[C@@H]3O[PH](OCCC#N)(OC[C@H]3O[C@@H](n4cc(C)c(=O)[nH]c4=O)C[C@@H]3O[PH](OCCC#N)(OC[C@H]3O[C@@H](n4cc(C)c(=O)[nH]c4=O)C[C@@H]3O[PH](OCCC#N)(OC[C@H]3O[C@@H](n4cc(C)c(=O)[nH]c4=O)C[C@@H]3O[PH](OCCC#N)(OC(C)[C@H]3O[C@@H](n4ccc(N)nc4=O)C[C@@H]3O[PH](OCCC#N)(OC[C@H]3O[C@@H](n4cc(C)c(=O)[nH]c4=O)C[C@@H]3O[PH](OCCC#N)(OC[C@H]3O[C@@H](CCc4cn(-c5cc(NC(N)=O)cc(NC(N)=O)c5)nn4)C[C@@H]3OP(=O)(O)OC[C@H]3O[C@@H](n4cc(C)c(=O)[nH]c4=O)C[C@@H]3O[PH](OCCC#N)(OC(C)[C@H]3O[C@@H](n4ccc(N)nc4=O)C[C@@H]3O[PH](OCCC#N)(OC[C@H]3O[C@@H](n4cc(C)c(=O)[nH]c4=O)C[C@@H]3O[PH](OCCC#N)(OC(C)[C@H]3O[C@@H](n4ccc(N)nc4=O)C[C@@H]3O[PH](OCCC#N)(OC[C@H]3O[C@@H](n4cc(C)c(=O)[nH]c4=O)C[C@@H]3O[PH](OCCC#N)(OC(C)[C@H]3O[C@@H](n4ccc(N)nc4=O)C[C@@H]3O[PH](OCCC#N)(OC[C@H]3O[C@@H](n4cc(C)c(=O)[nH]c4=O)C[C@@H]3O)N(C(C)C)C(C)C)N(C(C)C)C(C)C)N(C(C)C)C(C)C)N(C(C)C)C(C)C)N(C(C)C)C(C)C)N(C(C)C)C(C)C)N(C(C)C)C(C)C)N(C(C)C)C(C)C)N(C(C)C)C(C)C)N(C(C)C)C(C)C)N(C(C)C)C(C)C)N(C(C)C)C(C)C)N(C(C)C)C(C)C)[C@@H](CO)O2)c(=O)[nH]c1=O` (stereo not given in full)?
**A.** Tm [1]: 27 °C; Tm [2]: 23 °C; Tm [3]: 27 °C; Tm [4]: 22 °C

**Q.** What does the source list for `Cc1cn([C@H]2C[C@H](O[PH](OCCC#N)(OC[C@H]3O[C@@H](n4cc(C)c(=O)[nH]c4=O)C[C@@H]3O[PH](OCCC#N)(OC[C@H]3O[C@@H](n4cc(C)c(=O)[nH]c4=O)C[C@@H]3O[PH](OCCC#N)(OC[C@H]3O[C@@H](n4cc(C)c(=O)[nH]c4=O)C[C@@H]3O[PH](OCCC#N)(OC[C@H]3O[C@@H](n4cc(C)c(=O)[nH]c4=O)C[C@@H]3O[PH](OCCC#N)(OC(C)[C@H]3O[C@@H](n4ccc(N)nc4=O)C[C@@H]3O[PH](OCCC#N)(OC[C@H]3O[C@@H](n4cc(C)c(=O)[nH]c4=O)C[C@@H]3O[PH](OCCC#N)(OC[C@H]3O[C@@H](OCc4cn(-c5cccc(NC(N)=O)c5)nn4)C[C@@H]3OP(=O)(O)OC[C@H]3O[C@@H](n4cc(C)c(=O)[nH]c4=O)C[C@@H]3O[PH](OCCC#N)(OC(C)[C@H]3O[C@@H](n4ccc(N)nc4=O)C[C@@H]3O[PH](OCCC#N)(OC[C@H]3O[C@@H](n4cc(C)c(=O)[nH]c4=O)C[C@@H]3O[PH](OCCC#N)(OC(C)[C@H]3O[C@@H](n4ccc(N)nc4=O)C[C@@H]3O[PH](OCCC#N)(OC[C@H]3O[C@@H](n4cc(C)c(=O)[nH]c4=O)C[C@@H]3O[PH](OCCC#N)(OC(C)[C@H]3O[C@@H](n4ccc(N)nc4=O)C[C@@H]3O[PH](OCCC#N)(OC[C@H]3O[C@@H](n4cc(C)c(=O)[nH]c4=O)C[C@@H]3O)N(C(C)C)C(C)C)N(C(C)C)C(C)C)N(C(C)C)C(C)C)N(C(C)C)C(C)C)N(C(C)C)C(C)C)N(C(C)C)C(C)C)N(C(C)C)C(C)C)N(C(C)C)C(C)C)N(C(C)C)C(C)C)N(C(C)C)C(C)C)N(C(C)C)C(C)C)N(C(C)C)C(C)C)N(C(C)C)C(C)C)[C@@H](CO)O2)c(=O)[nH]c1=O` (stereo not given in full)?
**A.** Tm [1]: 25 °C; Tm [2]: 23 °C; Tm [3]: 23 °C; Tm [4]: 21 °C

**Q.** With `Cc1cn([C@H]2C[C@H](O[PH](OCCC#N)(OC[C@H]3O[C@@H](n4cc(C)c(=O)[nH]c4=O)C[C@@H]3O[PH](OCCC#N)(OC[C@H]3O[C@@H](n4cc(C)c(=O)[nH]c4=O)C[C@@H]3O[PH](OCCC#N)(OC[C@H]3O[C@@H](n4cc(C)c(=O)[nH]c4=O)C[C@@H]3O[PH](OCCC#N)(OC[C@H]3O[C@@H](n4cc(C)c(=O)[nH]c4=O)C[C@@H]3O[PH](OCCC#N)(OC(C)[C@H]3O[C@@H](N4C=CC(N)=N[C@@H]4O)C[C@@H]3O[PH](OCCC#N)(OC[C@H]3O[C@@H](n4cc(C)c(=O)[nH]c4=O)C[C@@H]3O[PH](OCCC#N)(OC[C@H]3O[C@@H](OCc4cn(-c5cccc(C(N)=O)c5)nn4)C[C@@H]3OP(=O)(O)OC[C@H]3O[C@@H](n4cc(C)c(=O)[nH]c4=O)C[C@@H]3O[PH](OCCC#N)(OC(C)[C@H]3O[C@@H](n4ccc(N)nc4=O)C[C@@H]3O[PH](OCCC#N)(OC[C@H]3O[C@@H](n4cc(C)c(=O)[nH]c4=O)C[C@@H]3O[PH](OCCC#N)(OC(C)[C@H]3O[C@@H](n4ccc(N)nc4=O)C[C@@H]3O[PH](OCCC#N)(OC[C@H]3O[C@@H](n4cc(C)c(=O)[nH]c4=O)C[C@@H]3O[PH](OCCC#N)(OC(C)[C@H]3O[C@@H](n4ccc(N)nc4=O)C[C@@H]3O[PH](OCCC#N)(OC[C@H]3O[C@@H](n4cc(C)c(=O)[nH]c4=O)C[C@@H]3O)N(C(C)C)C(C)C)N(C(C)C)C(C)C)N(C(C)C)C(C)C)N(C(C)C)C(C)C)N(C(C)C)C(C)C)N(C(C)C)C(C)C)N(C(C)C)C(C)C)N(C(C)C)C(C)C)N(C(C)C)C(C)C)N(C(C)C)C(C)C)N(C(C)C)C(C)C)N(C(C)C)C(C)C)N(C(C)C)C(C)C)[C@@H](CO)O2)c(=O)[nH]c1=O` (stereo not given in full) as the molecule, how does the Tm [1] read?
**A.** The Tm was 23 °C.

**Q.** And the Tm [2]?
**A.** Its Tm is 20 °C.

**Q.** What about the Tm [3] of the same molecule?
**A.** Its Tm is 19 °C.

**Q.** And the Tm [4]?
**A.** Its Tm is 19 °C.
